Measurements as given in ChEMBL document CHEMBL1146361, “Studies on acyclic pyrimidines as inhibitors of mycobacteria” (Bioorg Med Chem, 2007).

Tests used:
[1] = test system: Mycobacterium tuberculosis; assay: Antimycobacterial activity against Mycobacterium bovis BCG by MABA; type: functional, variant bovis BCG
Method in brief: (§1)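 Compounds in DMSO (100× highest final concentration), diluted in 7H9GC; tested at 100, 50, 10 and 1 µg/mL in triplicate, three experiments. Frozen inoculum diluted in 7H9GC. Read visually and spectrophotometrically. […], mean given. Visual MIC = lowest concentration preventing blue-to-pink change.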

[2] = test system: Mycobacterium tuberculosis; assay: Antimycobacterial activity against Mycobacterium bovis BCG at 100 ug/mL after 24 to 48 hrs by MABA; type: functional; settings: variant bovis BCG; method in brief: as §1
[3] = test system: Mycobacterium tuberculosis; assay: Antimycobacterial activity against Mycobacterium bovis BCG at 50 ug/mL after 24 to 48 hrs by MABA; type: functional; settings: variant bovis BCG; method in brief: as §1
[4] = test system: Mycobacterium tuberculosis; assay: Antimycobacterial activity against Mycobacterium bovis BCG at 10 ug/mL after 24 to 48 hrs by MABA; type: functional; settings: variant bovis BCG; method in brief: as §1
[5] = test system: Mycobacterium tuberculosis; assay: Antimycobacterial activity against Mycobacterium bovis BCG at 1 ug/mL after 24 to 48 hrs by MABA; type: functional; settings: variant bovis BCG; method in brief: as §1

O=c1[nH]c(=O)n(COCCO)cc1Cl
Inhibition [1]: 0%

O=c1ccn(COCCO)c(=O)[nH]1
Inhibition [1]: 0%

Cc1cn(COCCO)c(=O)[nH]c1=O
Inhibition [1]: 0%

[N-]=[N+]=NC(CI)c1cn(COC(CO)CO)c(=O)[nH]c1=O (stereo unspecified)
Inhibition [1]: 0%

[N-]=[N+]=NC(CBr)c1cn(COC(CO)CO)c(=O)[nH]c1=O (stereo unspecified)
Inhibition [1]: 0%

[N-]=[N+]=NC(CI)c1cn(COCCO)c(=O)[nH]c1=O (stereo unspecified)
inhibition at 100 µg/mL [2]: 50%
inhibition at 50 µg/mL [3]: 50%

[N-]=[N+]=NC(CBr)c1cn(COCCO)c(=O)[nH]c1=O (stereo unspecified)
inhibition at 50 µg/mL [3]: 100%

O=c1[nH]c(=O)n(COCCO)cc1I
Inhibition [1]: 0%

Nc1cn(COCCO)c(=O)[nH]c1=O
inhibition at 100 µg/mL [2]: 50%
inhibition at 50 µg/mL [3]: 50%

CCCCCCCCCCC#Cc1cn(COCCO)c(=O)n(C#CCCCCCCCCCC)c1=O
Inhibition [1]: 0%

CCCCCCCCC#Cc1cn(COC(CO)CO)c(=O)[nH]c1=O
inhibition at 100 µg/mL [2]: 100%
inhibition at 50 µg/mL [3]: 100%
inhibition at 10 µg/mL [4]: 60%

CCCCCCCCCCC#Cc1cn(COC(CO)CO)c(=O)[nH]c1=O
inhibition at 100 µg/mL [2]: 100%
inhibition at 50 µg/mL [3]: 100%
inhibition at 10 µg/mL [4]: 80%
inhibition at 1 µg/mL [5]: 50%

CCc1cn(COCCO)c(=O)[nH]c1=O
Inhibition [1]: 0%

CCCCCC#Cc1cn(COCCO)c(=O)[nH]c1=O
Inhibition [1]: 0%

O=c1[nH]c(=O)n(COCCO)cc1F
Inhibition [1]: 0%

O=c1[nH]c(=O)n(COCCO)cc1Br
Inhibition [1]: 0%

[N-]=[N+]=NC(CCl)c1cn(COC(CO)CO)c(=O)[nH]c1=O (stereo unspecified)
Inhibition [1]: 0%

[N-]=[N+]=NC(CCl)c1cn(COCCO)c(=O)[nH]c1=O (stereo unspecified)
inhibition at 100 µg/mL [2]: 100%
inhibition at 50 µg/mL [3]: 100%
inhibition at 10 µg/mL [4]: 50%

O=c1[nH]c(=O)n(COCCO)cc1[N+](=O)[O-]
Inhibition [1]: 0%

C=C(N=[N+]=[N-])c1cn(COCCO)c(=O)[nH]c1=O
inhibition at 100 µg/mL [2]: 50%
inhibition at 50 µg/mL [3]: 50%
inhibition at 10 µg/mL [4]: 50%

C=C(N=[N+]=[N-])c1cn(COC(CO)CO)c(=O)[nH]c1=O
Inhibition [1]: 0%

C=Cc1cn(COCCO)c(=O)[nH]c1=O
Inhibition [1]: 0%

C=Cc1cn(COC(CO)CO)c(=O)[nH]c1=O
Inhibition [1]: 0%

O=c1[nH]c(=O)n(COC(CO)CO)cc1I [IODACYCLUR]
Inhibition [1]: 0%

CO[C@H]1/C=C/O[C@@]2(C)Oc3c(C)c(O)c4c(O)c(c(/C=N/N5CCN(C)CC5)c(O)c4c3C2=O)NC(=O)/C(C)=C\C=C\[C@H](C)[C@H](O)[C@@H](C)[C@@H](O)[C@@H](C)[C@H](OC(C)=O)[C@@H]1C [RIFAMPIN]
inhibition at 1 µg/mL [5]: 100%
